ChEMBL document CHEMBL1128473, “[(Biaryloxy)alkyl]isoxazoles: picornavirus inhibitors” (J Med Chem, 1995)
Converted amounts (≈) assume the structure as drawn.

Tests used:
[1] = system: Human rhinovirus sp.; assay: Concentration inhibiting 50% of the serotypes tested to 50% of the viral concentration of untreated controls following 72 hr of exposure; type: functional
Outline: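 Tissue culture infectious dose (TCID50) assay against a panel of 10 human rhinovirus serotypes. For each serotype, the viral concentration was compared with untreated controls after 72 h of compound exposure. MIC50 is the compound concentration at which half of the serotypes tested are reduced to 50% of the untreated-control viral concentration.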

[2] = Metabolic stability expressed as half life values was monitored in vitro liver microsomal assay.; type: ADME, Microsome; conditions: liver microsomes
[3] = system: Human rhinovirus sp.; assay: Minimum inhibitory concentration on HRV serotype 81; type: functional
Outline: (§1)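 Tested in a tissue culture infectious dose (TCID50) assay with 72 h compound exposure. Activity is read as the concentration that holds virus to 50% of the titer of untreated controls.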

[4] = system: Human rhinovirus sp.; assay: Minimum inhibitory concentration on HRV serotype 85; type: functional; outline: as §1
[5] = system: Human rhinovirus sp.; assay: Minimum inhibitory concentration on HRV serotype 80; type: functional; outline: as §1
[6] = system: Human rhinovirus sp.; assay: Minimum inhibitory concentration on HRV serotype 90; type: functional; outline: as §1
[7] = system: Human rhinovirus sp.; assay: Minimum inhibitory concentration on HRV serotype 36; type: functional
[8] = system: Human rhinovirus sp.; assay: Minimum inhibitory concentration on HRV serotype 51; type: functional
[9] = system: Human rhinovirus sp.; assay: Minimum inhibitory concentration on HRV serotype 25; type: functional
[10] = system: Human rhinovirus sp.; assay: Minimum inhibitory concentration on HRV serotype 88; type: functional; outline: as §1
[11] = system: Human rhinovirus sp.; assay: Minimum inhibitory concentration on HRV serotype 29; type: functional
[12] = system: Human rhinovirus sp.; assay: Minimum inhibitory concentration on HRV serotype 22; type: functional
[13] = system: Human rhinovirus sp.; assay: Minimum inhibitory concentration on HRV serotype 34; type: functional
[14] = system: Human rhinovirus sp.; assay: Minimum inhibitory concentration on HRV serotype 66; type: functional
[15] = system: Human rhinovirus sp.; assay: Minimum inhibitory concentration on HRV serotype 92; type: functional; outline: as §1
[16] = system: Human rhinovirus sp.; assay: Minimum inhibitory concentration on HRV serotype 50; type: functional
[17] = system: Human rhinovirus sp.; assay: Minimum inhibitory concentration on HRV serotype 35; type: functional
[18] = system: Human rhinovirus sp.; assay: Minimum inhibitory concentration on HRV serotype 53; type: functional
[19] = system: Human rhinovirus sp.; assay: Minimum inhibitory concentration on HRV serotype 19; type: functional
[20] = system: Human rhinovirus sp.; assay: Minimum inhibitory concentration on HRV serotype 28; type: functional
[21] = system: Human rhinovirus sp.; assay: Minimum inhibitory concentration on HRV serotype 33; type: functional
[22] = system: Human rhinovirus sp.; assay: Minimum inhibitory concentration on HRV serotype 68; type: functional
[23] = system: Human rhinovirus sp.; assay: Minimum inhibitory concentration on HRV serotype 75; type: functional
[24] = system: Human rhinovirus sp.; assay: Minimum inhibitory concentration on HRV serotype 32; type: functional
[25] = system: Human rhinovirus sp.; assay: Minimum inhibitory concentration on HRV serotype 71; type: functional
[26] = system: Human rhinovirus sp.; assay: Minimum inhibitory concentration on HRV serotype 73; type: functional
[27] = system: Human rhinovirus sp.; assay: Minimum inhibitory concentration on HRV serotype 9; type: functional; outline: as §1
[28] = system: Human rhinovirus sp.; assay: Minimum inhibitory concentration on HRV serotype 1B; type: functional
[29] = system: Human rhinovirus sp.; assay: Minimum inhibitory concentration on HRV serotype 100; type: functional
[30] = system: Human rhinovirus sp.; assay: Minimum inhibitory concentration on HRV serotype 67; type: functional
[31] = system: Human rhinovirus sp.; assay: Minimum inhibitory concentration on HRV serotype 24; type: functional
[32] = system: Human rhinovirus sp.; assay: Minimum inhibitory concentration on HRV serotype 38; type: functional
[33] = system: Human rhinovirus sp.; assay: Minimum inhibitory concentration on HRV serotype 56; type: functional
[34] = system: Human rhinovirus sp.; assay: Minimum inhibitory concentration on HRV serotype 43; type: functional
[35] = system: Human rhinovirus sp.; assay: Minimum inhibitory concentration on HRV serotype 64; type: functional
[36] = system: Human rhinovirus sp.; assay: Minimum inhibitory concentration on HRV serotype 84; type: functional; outline: as §1
[37] = system: Human rhinovirus sp.; assay: Minimum inhibitory concentration on HRV serotype 11; type: functional
[38] = system: Human rhinovirus sp.; assay: Minimum inhibitory concentration on HRV serotype 46; type: functional
[39] = system: Human rhinovirus sp.; assay: Minimum inhibitory concentration on HRV serotype 23; type: functional
[40] = system: Human rhinovirus sp.; assay: Minimum inhibitory concentration on HRV serotype 49; type: functional
[41] = system: Human rhinovirus sp.; assay: Minimum inhibitory concentration on HRV serotype 39; type: functional
[42] = system: Human rhinovirus sp.; assay: Minimum inhibitory concentration on HRV serotype 63; type: functional
[43] = system: Human rhinovirus sp.; assay: Minimum inhibitory concentration on HRV serotype 58; type: functional
[44] = system: Human rhinovirus sp.; assay: Minimum inhibitory concentration on HRV serotype 15; type: functional
[45] = system: Human rhinovirus sp.; assay: Minimum inhibitory concentration on HRV serotype 2; type: functional
[46] = system: Human rhinovirus sp.; assay: Minimum inhibitory concentration on HRV serotype 7; type: functional
[47] = system: Human rhinovirus sp.; assay: Minimum inhibitory concentration on HRV serotype 62; type: functional
[48] = system: Human rhinovirus sp.; assay: Minimum inhibitory concentration on HRV serotype 78; type: functional; outline: as §1
[49] = system: Human rhinovirus sp.; assay: Minimum inhibitory concentration on HRV serotype 96; type: functional; outline: as §1
[50] = system: Human rhinovirus sp.; assay: Minimum inhibitory concentration on HRV serotype 61; type: functional
[51] = system: Human rhinovirus sp.; assay: Minimum inhibitory concentration on HRV serotype 79; type: functional; outline: as §1
[52] = system: Human rhinovirus sp.; assay: Minimum inhibitory concentration on HRV serotype 47; type: functional
[53] = system: Human rhinovirus sp.; assay: Minimum inhibitory concentration on HRV serotype 21; type: functional
[54] = system: Human rhinovirus sp.; assay: Minimum inhibitory concentration on HRV serotype 30; type: functional
[55] = system: Human rhinovirus sp.; assay: Minimum inhibitory concentration on HRV serotype 40; type: functional
[56] = system: Human rhinovirus sp.; assay: Minimum inhibitory concentration on HRV serotype 76; type: functional; outline: as §1
[57] = system: Human rhinovirus sp.; assay: Minimum inhibitory concentration on HRV serotype 57; type: functional
[58] = system: Human rhinovirus sp.; assay: Minimum inhibitory concentration on HRV serotype 1A; type: functional
[59] = system: Human rhinovirus sp.; assay: Minimum inhibitory concentration on HRV serotype 44; type: functional
[60] = system: Human rhinovirus sp.; assay: Minimum inhibitory concentration on HRV serotype T39; type: functional; outline: as §1
[61] = system: Human rhinovirus sp.; assay: Minimum inhibitory concentration on HRV serotype 82; type: functional; outline: as §1
[62] = system: Human rhinovirus sp.; assay: Minimum inhibitory concentration on HRV serotype 89; type: functional; outline: as §1
[63] = system: Human rhinovirus sp.; assay: Minimum inhibitory concentration on HRV serotype 55; type: functional
[64] = system: Human rhinovirus sp.; assay: Minimum inhibitory concentration on HRV serotype 16; type: functional
[65] = system: Human rhinovirus sp.; assay: Minimum inhibitory concentration on HRV serotype 20; type: functional
[66] = system: Human rhinovirus sp.; assay: Minimum inhibitory concentration on HRV serotype 83; type: functional; outline: as §1

## Cc1cc(CCCOc2c(C)cc(-c3ccccc3F)cc2C)on1
[1]
  MIC50: 0.11 µM (≈ 0.0373 µg/mL)

## COc1cccc(-c2cc(C)c(OCCCc3cc(C)no3)c(C)c2)c1
[1]
  MIC50: 0.23 µM (≈ 0.0808 µg/mL)

## Cc1cc(CCCOc2c(C)cc(-c3cccc(O)c3)cc2C)on1
[1]
  MIC50: 0.44 µM (≈ 0.148 µg/mL)

## Cc1cc(CCCOc2c(C)cc(-c3cccc(CO)c3)cc2C)on1
[1]
  MIC50: 0.23 µM (≈ 0.0808 µg/mL)

## Cc1ccc(-c2cc(C)c(OCCCc3cc(C)no3)c(C)c2)cc1
[2]
  half-life: > 3.33 h
[1]
  MIC50: 0.12 µM (≈ 0.0403 µg/mL)

## Cc1cc(CCCCCOc2c(Cl)cc(C3=NCCO3)cc2Cl)on1 [WIN-54954]
[3]
  MIC: 0.416 µg/mL (≈ 1.09 µM)
[4]
  MIC: 0.043 µg/mL (≈ 0.112 µM)
[5]
  MIC: 0.124 µg/mL (≈ 0.324 µM)
[6]
  MIC: 0.191 µg/mL (≈ 0.498 µM)
[7]
  MIC: 0.073 µg/mL (≈ 0.19 µM)
[8]
  MIC: 0.033 µg/mL (≈ 0.0861 µM)
[9]
  MIC: 0.072 µg/mL (≈ 0.188 µM)
[10]
  MIC: 0.084 µg/mL (≈ 0.219 µM)
[11]
  MIC: 0.295 µg/mL (≈ 0.77 µM)
[12]
  MIC: 0.027 µg/mL (≈ 0.0704 µM)
[13]
  MIC: 0.072 µg/mL (≈ 0.188 µM)
[14]
  MIC: 0.069 µg/mL (≈ 0.18 µM)
[15]
  MIC: 0.002 µg/mL (≈ 0.00522 µM)
[16]
  MIC: 0.47 µg/mL (≈ 1.23 µM)
[17]
  MIC: 0.036 µg/mL (≈ 0.0939 µM)
[18]
  MIC: 0.355 µg/mL (≈ 0.926 µM)
[19]
  MIC: 0.178 µg/mL (≈ 0.464 µM)
[20]
  MIC: 0.116 µg/mL (≈ 0.303 µM)
[21]
  MIC: 0.107 µg/mL (≈ 0.279 µM)
[22]
  MIC: 0.032 µg/mL (≈ 0.0835 µM)
[23]
  MIC: 0.157 µg/mL (≈ 0.41 µM)
[24]
  MIC: 0.269 µg/mL (≈ 0.702 µM)
[25]
  MIC: 0.018 µg/mL (≈ 0.047 µM)
[26]
  MIC: 0.242 µg/mL (≈ 0.631 µM)
[27]
  MIC: 0.187 µg/mL (≈ 0.488 µM)
[28]
  MIC: 0.105 µg/mL (≈ 0.274 µM)
[29]
  MIC: 0.025 µg/mL (≈ 0.0652 µM)
[30]
  MIC: 0.169 µg/mL (≈ 0.441 µM)
[31]
  MIC: 0.175 µg/mL (≈ 0.457 µM)
[32]
  MIC: 0.078 µg/mL (≈ 0.204 µM)
[33]
  MIC: 0.099 µg/mL (≈ 0.258 µM)
[34]
  MIC: 0.283 µg/mL (≈ 0.738 µM)
[35]
  MIC: 0.497 µg/mL (≈ 1.3 µM)
[36]
  MIC: > 3 µg/mL
[37]
  MIC: 0.102 µg/mL (≈ 0.266 µM)
[38]
  MIC: 0.143 µg/mL (≈ 0.373 µM)
[39]
  MIC: 0.451 µg/mL (≈ 1.18 µM)
[40]
  MIC: 0.16 µg/mL (≈ 0.417 µM)
[41]
  MIC: 0.347 µg/mL (≈ 0.905 µM)
[42]
  MIC: 0.101 µg/mL (≈ 0.264 µM)
[43]
  MIC: 0.028 µg/mL (≈ 0.0731 µM)
[44]
  MIC: 0.49 µg/mL (≈ 1.28 µM)
[45]
  MIC: 0.058 µg/mL (≈ 0.151 µM)
[46]
  MIC: 0.035 µg/mL (≈ 0.0913 µM)
[47]
  MIC: 0.115 µg/mL (≈ 0.3 µM)
[48]
  MIC: 0.081 µg/mL (≈ 0.211 µM)
[49]
  MIC: 0.091 µg/mL (≈ 0.237 µM)
[50]
  MIC: 0.127 µg/mL (≈ 0.331 µM)
[51]
  MIC: 0.028 µg/mL (≈ 0.0731 µM)
[52]
  MIC: 0.015 µg/mL (≈ 0.0391 µM)
[53]
  MIC: 0.031 µg/mL (≈ 0.0809 µM)
[54]
  MIC: 0.156 µg/mL (≈ 0.407 µM)
[55]
  MIC: 0.053 µg/mL (≈ 0.138 µM)
[56]
  MIC: 0.102 µg/mL (≈ 0.266 µM)
[57]
  MIC: 0.156 µg/mL (≈ 0.407 µM)
[58]
  MIC: 0.419 µg/mL (≈ 1.09 µM)
[59]
  MIC: 0.119 µg/mL (≈ 0.31 µM)
[1]
  MIC50: 0.78 µM (≈ 0.299 µg/mL)
[60]
  MIC: 0.299 µg/mL (≈ 0.78 µM)
[61]
  MIC: 0.245 µg/mL (≈ 0.639 µM)
[62]
  MIC: 0.034 µg/mL (≈ 0.0887 µM)
[63]
  MIC: 0.02 µg/mL (≈ 0.0522 µM)
[64]
  MIC: 0.639 µg/mL (≈ 1.67 µM)
[65]
  MIC: 0.037 µg/mL (≈ 0.0965 µM)
[66]
  MIC: 0.018 µg/mL (≈ 0.047 µM)
